Measurements taken from ChEMBL document CHEMBL4004834, “Transition State-Based Sialyltransferase Inhibitors: Mimicking Oxocarbenium Ion by Simple Amide” (J Med Chem, 2017).

Assays:
[1] = target: T1, Beta-galactoside alpha-2,6-sialyltransferase 1 (Homo sapiens, UniProt P15907); assay: Inhibition of recombinant human N-terminal His-tagged ST6Gal-1 (44 to 406 residues) using CMP-Neu5Ac as substrate […] by UV/RP-HPLC method
T1 sequence (P15907 whole entry): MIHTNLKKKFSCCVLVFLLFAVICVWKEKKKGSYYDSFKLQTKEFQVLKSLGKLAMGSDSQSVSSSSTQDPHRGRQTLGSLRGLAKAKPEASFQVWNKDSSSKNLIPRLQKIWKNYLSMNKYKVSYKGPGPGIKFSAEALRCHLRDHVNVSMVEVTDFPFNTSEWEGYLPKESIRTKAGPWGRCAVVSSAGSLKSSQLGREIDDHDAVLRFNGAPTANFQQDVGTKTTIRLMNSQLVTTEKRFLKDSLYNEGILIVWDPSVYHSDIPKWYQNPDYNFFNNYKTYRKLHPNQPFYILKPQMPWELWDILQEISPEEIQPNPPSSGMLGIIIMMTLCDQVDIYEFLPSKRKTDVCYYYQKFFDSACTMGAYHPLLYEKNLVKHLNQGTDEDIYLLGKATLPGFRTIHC

[2] = target: T2, Beta-galactoside alpha-2,6-sialyltransferase 1 (Homo sapiens) (UniProt P15907); assay: Inhibition of recombinant human N-terminal His-tagged ST6Gal-1 (44 to 406 residues) at 1 uM using CMP-Neu5Ac as substrate […] by UV/RP-HPLC method
T2 sequence (whole entry): T1 sequence (P15907 whole entry)
How it was run: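 hST6Gal-I (aa 44-406), 80 ng per reaction, in pH 6.5 Mes buffer with 2 mM MnCl2 and 0.5% Triton X-100. Inhibitor at 1 µM with CMP-Neu5Ac (250 µM stock) and p-nitrophenyl LacNAc acceptor (5 mM stock), 37 °C, 30 min. Quenched by water and 95 °C for 2 min. Product read by RP-HPLC at 300 nm; donor consumption kept below 15%. Duplicates averaged.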

[3] = target: T2, Beta-galactoside alpha-2,6-sialyltransferase 1 (Homo sapiens); assay: Inhibition of recombinant human ST6Gal-1 (44 to 406 residues) assessed as ratio of CMP-Neu5Ac Km to compound Ki […] by UV/RP-HPLC method

Row | Compound | Ki [1] [nM] | inhibition [2] [%] | Ratio [3]
1 | Nc1ccn([C@@H]2O[C@H](COP(=O)(O)O[C@@H](c3cccc(Oc4ccccc4)c3)P(=O)(O)O)[C@@H](O)[C@H]2O)c(=O)n1 | 19 | 87.6 | 2190
2 | CC(=O)N[C@H]1[C@H](Oc2ccccc2)OC(C(OP(=O)(O)OC[C@H]2O[C@@H](n3ccc(N)nc3=O)[C@H](O)[C@@H]2O)P(=O)(O)O)=C[C@@H]1O (stereo in doubt; 1-h) [listing 1 of 2 here] | 29 | – | –
3 | CC(=O)N[C@H]1[C@H](Oc2ccccc2)OC(C(OP(=O)(O)OC[C@H]2O[C@@H](n3ccc(N)nc3=O)[C@H](O)[C@@H]2O)P(=O)(O)O)=C[C@@H]1O (stereo in doubt; 1-h) [listing 2 of 2 here] | – | – | 1580
4 | CC(=O)N[C@H]1[C@H](Oc2ccccc2)OC(C(OP(=O)(O)OC[C@H]2O[C@@H](n3ccc(N)nc3=O)[C@H](O)[C@@H]2O)P(=O)(O)O)=C[C@@H]1O (stereo in doubt; 1-l) [listing 1 of 2 here] | 690 | – | –
5 | CC(=O)N[C@H]1[C@H](Oc2ccccc2)OC(C(OP(=O)(O)OC[C@H]2O[C@@H](n3ccc(N)nc3=O)[C@H](O)[C@@H]2O)P(=O)(O)O)=C[C@@H]1O (stereo in doubt; 1-l) [listing 2 of 2 here] | – | – | 67
6 | Nc1ccn([C@@H]2O[C@H](COP(=O)(O)OC(c3ccccc3)P(=O)(O)O)[C@@H](O)[C@H]2O)c(=O)n1 (stereo in doubt; 2h) [listing 1 of 2 here] | 200 | – | –
7 | Nc1ccn([C@@H]2O[C@H](COP(=O)(O)OC(c3ccccc3)P(=O)(O)O)[C@@H](O)[C@H]2O)c(=O)n1 (stereo in doubt; 2h) [listing 2 of 2 here] | – | – | 230
8 | Nc1ccn([C@@H]2O[C@H](COP(=O)(O)OC(c3ccccc3)P(=O)(O)O)[C@@H](O)[C@H]2O)c(=O)n1 (stereo in doubt; 2l) [listing 1 of 2 here] | 1000 | – | –
9 | Nc1ccn([C@@H]2O[C@H](COP(=O)(O)OC(c3ccccc3)P(=O)(O)O)[C@@H](O)[C@H]2O)c(=O)n1 (stereo in doubt; 2l) [listing 2 of 2 here] | – | – | 46
10 | CC(=O)NC[C@@H]1CCC(OP(=O)(O)OC[C@H]2O[C@@H](n3ccc(N)nc3=O)[C@H](O)[C@@H]2O)(P(=O)(O)O)[C@H]1OCc1ccccc1 (stereo in doubt; 4-h) | – | – | 1490
11 | CC(=O)NC[C@@H]1CCC(OP(=O)(O)OC[C@H]2O[C@@H](n3ccc(N)nc3=O)[C@H](O)[C@@H]2O)(P(=O)(O)O)[C@H]1OCc1ccccc1 (stereo in doubt; 4-l) | – | – | 87
12 | Nc1ccn([C@@H]2O[C@H](COP(=O)(O)OC(CNC(=O)c3ccccc3)P(=O)(O)O)[C@@H](O)[C@H]2O)c(=O)n1 (stereo in doubt; 5a-l) [listing 1 of 2 here] | 174 | – | –
13 | Nc1ccn([C@@H]2O[C@H](COP(=O)(O)OC(CNC(=O)c3ccccc3)P(=O)(O)O)[C@@H](O)[C@H]2O)c(=O)n1 (stereo in doubt; 5a-l) [listing 2 of 2 here] | – | 61.7 | 239
14 | Nc1ccn([C@@H]2O[C@H](COP(=O)(O)OC(CNC(=O)c3ccccc3)P(=O)(O)O)[C@@H](O)[C@H]2O)c(=O)n1 (stereo in doubt; 5a-s) [listing 1 of 2 here] | 16 | – | –
15 | Nc1ccn([C@@H]2O[C@H](COP(=O)(O)OC(CNC(=O)c3ccccc3)P(=O)(O)O)[C@@H](O)[C@H]2O)c(=O)n1 (stereo in doubt; 5a-s) [listing 2 of 2 here] | – | 88.9 | 2600
16 | Nc1ccn([C@@H]2O[C@H](COP(=O)(O)OC(CN3C(=O)c4ccccc4C3=O)P(=O)(O)O)[C@@H](O)[C@H]2O)c(=O)n1 (stereo in doubt; 5f-l) | – | 14.3 | –
17 | Nc1ccn([C@@H]2O[C@H](COP(=O)(O)OC(CN3C(=O)c4ccccc4C3=O)P(=O)(O)O)[C@@H](O)[C@H]2O)c(=O)n1 (stereo in doubt; 5f-s) | – | 34.5 | –

Results, then the compound that gave them:

Row | Ki [1] [nM] | inhibition [2] [%] | Ratio [3] | Compound
18 | – | – | 7.1 | Nc1ccn([C@@H]2O[C@H](COP(=O)(O)OC(C3CCCC3)P(=O)(O)O)[C@@H](O)[C@H]2O)c(=O)n1 (some centres undefined)
19 | 122 | – | – | Nc1ccn([C@@H]2O[C@H](COP(=O)(O)OC(C(=O)Nc3ccccc3)P(=O)(O)O)[C@@H](O)[C@H]2O)c(=O)n1 (stereo in doubt; 5b-l) [listing 1 of 2 here]
20 | – | 67.7 | 341 | Nc1ccn([C@@H]2O[C@H](COP(=O)(O)OC(C(=O)Nc3ccccc3)P(=O)(O)O)[C@@H](O)[C@H]2O)c(=O)n1 (stereo in doubt; 5b-l) [listing 2 of 2 here]
21 | 106 | – | – | Nc1ccn([C@@H]2O[C@H](COP(=O)(O)OC(C(=O)Nc3ccccc3)P(=O)(O)O)[C@@H](O)[C@H]2O)c(=O)n1 (stereo in doubt; 5b-s) [listing 1 of 2 here]
22 | – | 69.7 | 393 | Nc1ccn([C@@H]2O[C@H](COP(=O)(O)OC(C(=O)Nc3ccccc3)P(=O)(O)O)[C@@H](O)[C@H]2O)c(=O)n1 (stereo in doubt; 5b-s) [listing 2 of 2 here]
23 | 60 | – | – | Nc1ccn([C@@H]2O[C@H](COP(=O)(O)OC(C(=O)N3CCCC3)P(=O)(O)O)[C@@H](O)[C@H]2O)c(=O)n1 (stereo in doubt; 5c-S) [listing 1 of 2 here]
24 | – | 77 | 694 | Nc1ccn([C@@H]2O[C@H](COP(=O)(O)OC(C(=O)N3CCCC3)P(=O)(O)O)[C@@H](O)[C@H]2O)c(=O)n1 (stereo in doubt; 5c-S) [listing 2 of 2 here]
25 | 165 | – | – | Nc1ccn([C@@H]2O[C@H](COP(=O)(O)OC(C(=O)N3CCCC3)P(=O)(O)O)[C@@H](O)[C@H]2O)c(=O)n1 (stereo in doubt; 5c-l) [listing 1 of 2 here]
26 | – | 65.7 | 252 | Nc1ccn([C@@H]2O[C@H](COP(=O)(O)OC(C(=O)N3CCCC3)P(=O)(O)O)[C@@H](O)[C@H]2O)c(=O)n1 (stereo in doubt; 5c-l) [listing 2 of 2 here]
27 | 45 | – | – | Nc1ccn([C@@H]2O[C@H](COP(=O)(O)OC(C(=O)N3CCCCC3)P(=O)(O)O)[C@@H](O)[C@H]2O)c(=O)n1 (stereo in doubt; 5d-l) [listing 1 of 2 here]
28 | – | 80.3 | 925 | Nc1ccn([C@@H]2O[C@H](COP(=O)(O)OC(C(=O)N3CCCCC3)P(=O)(O)O)[C@@H](O)[C@H]2O)c(=O)n1 (stereo in doubt; 5d-l) [listing 2 of 2 here]
29 | 20 | – | – | Nc1ccn([C@@H]2O[C@H](COP(=O)(O)OC(C(=O)N3CCCCC3)P(=O)(O)O)[C@@H](O)[C@H]2O)c(=O)n1 (stereo in doubt; 5d-s) [listing 1 of 2 here]
30 | – | 86.3 | 2080 | Nc1ccn([C@@H]2O[C@H](COP(=O)(O)OC(C(=O)N3CCCCC3)P(=O)(O)O)[C@@H](O)[C@H]2O)c(=O)n1 (stereo in doubt; 5d-s) [listing 2 of 2 here]
31 | – | 15.1 | – | Nc1ccn([C@@H]2O[C@H](COP(=O)(O)OC(CN3C(=O)CCC3=O)P(=O)(O)O)[C@@H](O)[C@H]2O)c(=O)n1 (stereo in doubt; 5e-l)
32 | 224 | – | – | Nc1ccn([C@@H]2O[C@H](COP(=O)(O)OC(CN3C(=O)CCC3=O)P(=O)(O)O)[C@@H](O)[C@H]2O)c(=O)n1 (stereo in doubt; 5e-s) [listing 1 of 2 here]
33 | – | 58.8 | 186 | Nc1ccn([C@@H]2O[C@H](COP(=O)(O)OC(CN3C(=O)CCC3=O)P(=O)(O)O)[C@@H](O)[C@H]2O)c(=O)n1 (stereo in doubt; 5e-s) [listing 2 of 2 here]
